Measurements from article PMC3009390 (Chemical biology & drug design, 2010).
Each block holds one compound with its values, some of them ahead of it.

Tests used:
[1] = system: CD58 protein on Caco-2 cells; experiment: Fluorescence microscopy of binding to Caco-2 cells; assay type: cell-based, human; conditions: fixed Caco-2 cells, about 2 h incubation, magnification 20×
CD58 protein = experiment: 1D NMR titration: binding of peptides to CD58 protein; conditions: pH 7.0, 90% H2O/10% D2O, 291 K, 700 MHz, protein:peptide 1:80
Outline: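 Recombinant CD58 extracellular domain was titrated in 10 µL aliquots into an NMR tube holding the test peptide. A 1D spectrum was recorded at each protein:peptide ratio from 1:1000 to 1:80 on a 700 MHz instrument at 291 K. Sample pH was set to 7.0 with NaOD in D2O. A control peptide was run the same way.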

RA = conditions: ref [41]; cited from earlier work

Compound: O=C1OC2(c3ccc(O)cc3Oc3cc(O)ccc32)c2ccc(N=C=S)cc21 [FITC, Fluoresceineisothiocyanate]
binding observed by fluorescence microscopy [1]: non-specific binding of FITC was observed

binding to CD58 protein by 1D NMR (CD58 protein): does not bind to protein CD58
change of peptide 1D NMR amide resonances on adding CD58 (CD58 protein): no indication of amide resonances
Compound: KGKTDAISVKAI-NH2 [control peptide]

Compound: QYMRADEADSTLR [CII-3]
RA suppression activity (RA): does not exhibit any RA suppression activity
